CHT allo act: human CHT allosteric activation | Q9GZV3 | CHT-expressing cells, membrane potential dye, choline EC20; stronger effect = higher value; LV-AA mutant CHT in HEK293 cells | B-score at 10 µM | hit rate 0.49% among 310,000 | AID 488977;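 active means initial fluorescence not abnormally high and integrated response B-score, plate-corrected, over 3 SD above library mean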
Target sequence (Q9GZV3 whole entry, looked up): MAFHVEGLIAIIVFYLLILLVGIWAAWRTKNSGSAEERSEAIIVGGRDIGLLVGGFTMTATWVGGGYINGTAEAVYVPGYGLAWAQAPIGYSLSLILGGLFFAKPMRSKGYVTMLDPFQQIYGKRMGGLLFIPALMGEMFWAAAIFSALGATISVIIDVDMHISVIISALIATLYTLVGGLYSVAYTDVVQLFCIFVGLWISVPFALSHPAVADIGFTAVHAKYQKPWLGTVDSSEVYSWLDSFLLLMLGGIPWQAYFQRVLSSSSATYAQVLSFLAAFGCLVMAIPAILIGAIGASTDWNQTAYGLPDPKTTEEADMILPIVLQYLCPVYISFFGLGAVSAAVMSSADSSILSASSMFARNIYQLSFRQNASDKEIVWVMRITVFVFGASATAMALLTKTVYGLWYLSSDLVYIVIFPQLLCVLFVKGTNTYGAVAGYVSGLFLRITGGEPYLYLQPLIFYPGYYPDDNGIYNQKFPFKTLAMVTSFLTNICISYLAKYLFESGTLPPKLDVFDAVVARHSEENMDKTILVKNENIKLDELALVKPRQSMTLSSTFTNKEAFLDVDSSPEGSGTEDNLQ
HSF1 activator: increases HSF-1 driven luciferase reporter signal; NIH3T3-HGL HSF-1 luciferase reporter, MG132, 8 h; 100% = twice DMSO control signal; activation, % at 9 µM; hit rate 1.7% among 300,000; AID 504408;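 active means mean replicate activation of at least 50% with a set share of replicates each reaching 50%; inconclusive means only one of those two conditions met; inactive means mean below 50% and too few replicates reaching it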;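 further: 0% = median of the neutral control wells and 100% = twice that signal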
PHOSPHO1 inh: blocks human PHOSPHO1 phosphatase activity; recombinant PHOSPHO1, absorbance phosphatase assay; Q8TCT1; hit rate 1.1% among 290,000; inhibition, % at 13.3 µM; in the data active means inhibition above about 60%
HSF1 inhib: HSF1 inhibition | NIH3T3-HGL HSE-luciferase, MG132-induced, luminescence 8 h; stronger effect = lower value | activity change, negative = inhibition, % at 7.5 µM (by protocol) | hit rate 0.77% among 300,000;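 active means more than half of replicate wells show activity change below -50%, luminescence cut by over half; inconclusive means some wells, but at most half, below -50%; inactive means no replicate well below -50%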;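 further: luciferase reports HSF-1 transcriptional activity via heat shock element; 0% = median of DMSO wells and -100% = zero luminescence signal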
CHT inh: inhibitors of human choline transporter CHT; Q9GZV3; CHT-expressing cells, membrane potential dye, choline response; stronger effect = lower value; B-score at 10 µM; hit rate 0.86% among 310,000; AID 488975;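 active means B-score over 3 SD under the library average, and starting fluorescence ratio not unusually high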;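 further: choline stimulus applied at its EC90 after an EC20 pre-addition; B-score computed on integrated fluorescence ratio after choline addition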
Hep lipid drop: modulators of hepatic lipid droplet formation; AID 1656; inhibition, % at 6.5 µM; AML12 mouse hepatocytes, oleate lipid droplets, BODIPY imaging; hit rate 0.4% among 240,000;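 active means lipid droplet intensity inhibited by at least 50%, with more than 500 cells counted; inconclusive means wells with under 300 cells, treated as cytotoxic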
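Material – AML12 mouse liver cells · Also added – oleate loading, 100 µM · Compound dosing – 6.5 µM single-point dosing · Times – overnight treatment with compound plus oleate · Measured by – fluorescence imaging, 20x objective, two fields per well · Read-out – percent inhibition of filter-corrected integrated lipid droplet intensity per well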
* marks the source's active call; other numbers are inactive results; i = inactive; ? = inconclusive; · = no result shown. Rows were chosen to be rich in hits. Some 4.9% of all compounds tested hit in one or more screens of this group.

SMILES	CHT allo act	HSF1 activator	PHOSPHO1 inh	HSF1 inhib	CHT inh	Hep lipid drop
CCOC(=O)c1sc(NC(=O)c2ccc(S(=O)(=O)N(C)C)cc2)cc1C	i	2	10	2	i	13
CN(C)S(=O)(=O)N1CCC(Oc2ccc(C(=O)NC3CCCCC3)cc2)CC1	i	6	18	6	i	21
COc1ccc(C(=O)[C@H]2[C@H]3C(=O)N(c4ccc(C)cc4)C(=O)[C@H]3C3C=CC=NN32)cc1 (stereo not given in full)	i	-10	19	4	i	-10
Cc1ccc(C)c(OCC(=O)Nc2cccc(S(=O)(=O)NC3=NCCCCC3)c2)c1	i	11	67*	-6	i	-14
c1cc2c(cc1C1CCCN1)OCCCO2 (stereo not given)	i	-77	-18	-71*	i	21
COc1cccc(/C=N/NC(=O)c2cnccn2)c1	i	-82	5	-76*	i	10
COC(=O)CSc1nnc2c(C)cc3cc4c(cc3n12)OCCO4	·	·	-8	·	·	·
CCCN(Cc1ccccc1)C(=O)Nc1ccc2c(c1)nnn2C	i	18	-3	3	i	5
COC(=O)COc1ccc(S(=O)(=O)NCc2ccco2)cc1	i	-12	-4	-11	i	-2
COc1nc(OC)nc(N2CCC(C(=O)NCc3ccc(F)cc3)CC2)n1	i	2	0	-2	i	·
c1ccc(Cc2nn3c(-c4ccncc4)nnc3s2)cc1	i	-2	34	-1	i	-3
Cc1ccc(C)c(S(=O)(=O)N2CCC3(CC2)OCCO3)c1	i	-6	8	-4	i	-5
COc1ccc(NS(=O)(=O)c2cc(-c3nnnn3C)ccc2OC)cc1	i	6	66*	1	i	·
N=c1c2c(n(Cc3ccc(Br)cc3)c3c1CCC3)CCCC2	i	-25	-7	-14	i	1
Cc1nn(CC(=O)N2CCN(c3ccccc3)CC2)c(=O)c2ccccc12	i	4	36	-3	i	-6
COC(=O)c1ccc(OC(=O)C23CCC(C)(C(=O)O2)C3(C)C)cc1 (stereo not given)	i	-9	18	-6	i	2
O=C(Nc1ccc2c(c1)OCO2)c1cccc(F)c1	i	17	-50	14	i	-10
O=C(C1CCCN(S(=O)(=O)c2ccc(Cl)cc2)C1)N(Cc1cccs1)C1CC1 (stereo not given)	i	-73	-3	-65*	i	-19
Cn1c(=O)c2c(nc(SCC(=O)N3CCOCC3)n2C)n(C)c1=O	i	-13	6	-7	i	8
CC(C)c1ccc(C2CC(c3ccc(Br)cc3)=NN2C(N)=S)cc1 (stereo not given)	i	74*	-8	48	i	-3
Fc1ccc(NC(=S)Nc2cc(Cl)ccc2Cl)cc1	i	77*	44	43	i	-6
Cc1nc(Nc2ccccc2)sc1C	i	-59	-6	-52*	i	3
CCCc1cc(=O)n2[nH]c(-c3ccc(Cl)cc3)cc2n1	i	64*	·	20	i	-25
COc1c(C)cc(C(=O)C2CCCN(C(=O)c3cc(C)on3)C2)cc1C (stereo not given)	i	-3	34	-7	i	-32
COc1ccc(C(=O)COC(=O)C2CCN(S(=O)(=O)c3cccc4cccnc34)CC2)cc1	i	-7	7	-3	i	-22
SMILES	CHT allo act	HSF1 activator	PHOSPHO1 inh	HSF1 inhib	CHT inh	Hep lipid drop
C/C(=N/NC(N)=S)c1ccccc1[N+](=O)[O-]	i	-14	-15	1	i	·
O=C(O)c1ccccc1OC(C(=O)Nc1cc(Cl)cc(Cl)c1)c1ccccc1 (stereo not given)	i	58*	19	14	i	-4
CC1=CCC2C(=O)N(c3ccc(C)c(Br)c3)C(=O)C2C1 (stereo not given)	i	-81	-6	-76*	i	16
Nc1nc(-c2cc3c(cc2Cl)OCCO3)cs1	i	15	14	2	i	3
CC(C(=O)NN=C(c1ccccc1)c1ccccc1)N1CCCC1 (stereo not given)	i	55*	16	17	i	2
CC(C)(CNC(=O)c1cccc(S(=O)(=O)NCc2ccccc2)c1)N1CCOCC1	i	-2	·	-3	i	·
CCC(=O)c1ccc(OCC(=O)OC(C)C(=O)N2CCc3ccccc32)cc1 (stereo not given)	i	-5	·	-1	i	·
Cc1ccc(Nc2nc(N/N=C/c3c[nH]c4ccccc34)nc(N3CCOCC3)n2)cc1	i	2	8	-2	i	126*
O=C(COC(=O)/C=C/c1cccc([N+](=O)[O-])c1)NCc1ccco1	i	200*	-10	181	i	27
CCCOc1ccc(N)cc1N	i	13	65*	2	i	·
O=C(NCc1ccccc1)C1CCCC1	i	-72	·	-62*	i	-1
CCc1nnc(NC(=O)CCC(=O)N2CCN(S(=O)(=O)c3cc(Cl)ccc3OC)CC2)s1	i	-6	70*	-3	i	-27
Cc1ccc(OC(=O)c2ccc(Cl)c([N+](=O)[O-])c2)cn1	i	0	35	3	i	-1
CS(=O)(=O)c1ccc(C(=O)OCc2nnc(-c3ccc(Cl)cc3)o2)cc1[N+](=O)[O-]	i	-95	-12	-96*	i	8
CCOC(=O)c1c(COc2ccccc2)oc2ccc(O)cc12	i	105*	-5	74	i	·
COC(=O)c1sc2nc(N3CCCCC3)c3c(c2c1N)CCCC3	i	12	20	-4	i	-16
O=[N+]([O-])c1cccc(-c2ccc(C(=S)N3CCOCC3)o2)c1	i	79*	12	49	i	1
CC1CC(C)CN(CCCNC(=O)CN2C(=O)CSc3ccc(S(=O)(=O)N4CCCCC4)cc32)C1 (stereo not given)	i	9	36	-3	i	-2
Cc1cc(Nc2ccc3ccccc3c2)n2ncnc2n1	i	·	8	·	i	·
Cn1nc(Oc2ncc(C(F)(F)F)cc2Cl)cc1C(F)(F)F	i	-10	24	0	i	5
CCCSc1nsc(NC(=O)Nc2ccc(F)cc2F)n1	i	68*	3	53	i	-9
COC(=O)c1c(NC(=O)c2ccc(C)o2)sc2c1CCCCC2	·	60*	16	29	·	3
COC(=O)C1=C(C)N(Cc2ccccc2)C(=NCc2cccc(C(F)(F)F)c2)N[C@H]1c1cccc(F)c1	i	22	-7	11	i	-3
C/C(CC(=O)NCc1ccccc1)=N\NC(=O)c1cnccn1	i	9	1	-1	i	5

Bioassay records: PubChem, several laboratories
